Reference: ChEMBL document CHEMBL1158098, “Crassolides A-F, cembranoids with a trans-fused lactone from the soft coral Sarcophyton crassocaule” (J Nat Prod, 2006)
Values after ≈ are worked out from the molar mass of the structure shown.

How the values were obtained:
Type in all cases: functional, cell-based
[1] = Cytotoxicity against human Hep G2 cells by MTT colorimetric method; details: HepG2
Summary of the method: (§1)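 Human cancer cell lines were obtained from ATCC. Cytotoxicity was measured by the MTT [3-(4,5-dimethylthiazol-2-yl)-2,5-diphenyltetrazolium bromide] colorimetric method.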

MCF7 = test: Cytotoxicity against human MCF7 cells by MTT colorimetric method; summary of the method: as §1
MDA-MB-231 = test: Cytotoxicity against human MDA-MB-231 cells by MTT colorimetric method; summary of the method: as §1
A549 = test: Cytotoxicity against human A549 cells by MTT colorimetric method; summary of the method: as §1

| Compound | IC50 [1] [µg/mL] | IC50 (MCF7) [µg/mL] | IC50 (MDA-MB-231) [µg/mL] | IC50 (A549) [µg/mL] |
| --- | --- | --- | --- | --- |
| C=C1C(=O)O[C@@H]2[C@@H]1C[C@H](OC(C)=O)[C@](C)(O)CC/C=C(\C)CC/C=C(\C)[C@@H]2OC(C)=O [CRASSOCOLIDE B] | 13.1 (≈ 30.1 µM) | 10.3 (≈ 23.7 µM) | > 30 | 12.1 (≈ 27.8 µM) |
| C=C1C(=O)O[C@H]2C/C(C)=C/CC/C(C)=C/CC[C@@](C)(O)[C@@H](OC(C)=O)C[C@H]12 [CRASSOCOLIDE C] | > 30 | > 30 | > 30 | > 30 |
| C=C1C(=O)O[C@H]2C/C(C)=C/CC/C(C)=C/CC[C@@](C)(O)[C@@H](O)C[C@H]12 [CRASSOCOLIDE D] | > 30 | 15.3 (≈ 45.7 µM) | > 30 | 12.5 (≈ 37.4 µM) |
| C=C1C(=O)O[C@H]2C[C@@]3(C)O[C@@H]3CC/C(C)=C/C[C@@H](OC(C)=O)/C(C)=C/C[C@H]12 [CRASSOCOLIDE F] | 2.1 (≈ 5.61 µM) | 7.4 (≈ 19.8 µM) | 8.8 (≈ 23.5 µM) | 3.2 (≈ 8.55 µM) |
| C=C1C(=O)O[C@@H]2[C@@H]1C[C@H](O)[C@](C)(O)CC/C=C(\C)CC/C=C(\C)[C@@H]2OC(C)=O [CRASSOLIDE A] | 3.1 (≈ 7.9 µM) | 8.9 (≈ 22.7 µM) | 8.6 (≈ 21.9 µM) | 11.9 (≈ 30.3 µM) |
| COc1cccc2c1C(=O)c1c(O)c3c(c(O)c1C2=O)C[C@@](O)(C(=O)CO)C[C@@H]3O[C@H]1C[C@H](N)[C@H](O)[C@H](C)O1 [DOXORUBICIN] | 0.2 (≈ 0.368 µM) | 0.3 (≈ 0.552 µM) | 0.1 (≈ 0.184 µM) |  |
| C=C1C(=O)O[C@H]2C[C@]3(C)O[C@H]3CC/C(C)=C/CC/C(C)=C/C[C@H]12 [LOBOPHYTOLIDE] | 6.3 (≈ 19.9 µM) | 2.3 (≈ 7.27 µM) | 2 (≈ 6.32 µM) | 2.1 (≈ 6.64 µM) |
